Screening results as filed in PubChem BioAssay.
Compounds with a hit are over-represented: about 3.8% of the library has one in this group of screens.
Measles CPE: protection of cells from measles virus; Measles virus-infected cells, CPE protection, absorbance; protection (pct of control), % at 4 µM; 140,000 compounds, 1.5% hits; in the data active means protection mostly above about 24%, no sharp cut-off; inactive means mostly below about 26%
Yeast life ext: yeast lifespan extension; S. cerevisiae growth with nicotinamide, OD615; deaD strain in restrictive glucose medium; inhibition of the nicotinamide effect, % at 10 µM; 130,000 compounds, 0.68% hits; AID 775;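 active means inhibition above a set limit, placed 3 SD over the median of all compounds, cut at about 26% in these data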
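Assay system: DeaD-strain S. cerevisiae. Medium: CSMM-D glucose medium, restrictive. Reagent: nicotinamide, 1.5 mM, co-present with compound. Compound: 10 µM single point, 0.25% DMSO. Schedule: culture preincubation 4 h, compound exposure 48 h, both 30 °C. Detection: absorbance at 615 nm.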
Yeast growth inh: yeast BB579 growth reduction in restrictive medium. inhibition, % at 10 µM. 140,000 compounds, 0.51% hits. S. cerevisiae BB579 growth, OD615, 48 h;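 active means inhibition above a set limit, 3 SD over the mean compound inhibition, cut at about 44% in these data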
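Test system: Saccharomyces cerevisiae DeaD strain BB579, replicative lifespan model yeast | Buffer or medium: Restrictive CSMM-D medium | Doses: One dose, 10 µM compound with 0.25% DMSO | Incubation: 48 h exposure, 30 °C | Detection: Culture absorbance at 615 nm | Control set: Amphotericin B at 10 µg/mL as positive control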
RAM network inh: inhibitors of the yeast RAM network; S. cerevisiae dse1pr::URA3 reporter, 5-FOA growth OD615, 2 d; analog-sensitive cbk1-as2 kinase mutant strain; inhibition, % at 50 µM; 190,000 compounds, 1.8% hits;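 active means inhibition above a set limit, 3 SD over mean compound inhibition, cut at about 8.4% in these data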;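 further: inhibition rescues growth on 5-FOA so higher OD means more RAM inhibition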
Large screens that a line does not name were inactive.

CC(=O)c1ccc(OC(C)C)c(Cc2c(O)nc(N)[nH]c2=O)c1	none
CC1Cc2ccccc2N1C(=O)COc1ccc2c(c1)OCO2 (stereo not drawn)	none (no result: Measles CPE, Yeast life ext, Yeast growth inh)
O=C(CN(c1cccc([N+](=O)[O-])c1)S(=O)(=O)c1ccccc1)N(Cc1ccccc1)Cc1ccccc1	RAM network inh 8.6
CSc1ccccc1-c1nnc(-c2ccccc2)o1	none
O=C(NCc1nnc(SCC(=O)N2CCOCC2)o1)c1c(F)cccc1Cl	none (no result: Measles CPE, Yeast life ext, Yeast growth inh)
O=C(Nc1cccc(N=Cc2cc(Cl)cc(Br)c2O)c1)c1ccco1	Yeast growth inh 56
COC(=O)C1C(=O)c2c([nH]c(C(=O)OC3CCCCC3)c2C)CC1C (stereo not drawn)	Measles CPE 33
Cc1cc(=O)[nH]c(SCC(=O)N(CCC#N)c2ccccc2)c1C#N	none (no result: Measles CPE, Yeast life ext, Yeast growth inh)
CC(=O)Nc1ccc2sccc2c1	none (no result: Measles CPE, Yeast life ext, Yeast growth inh)
CCC(C)(C)NC(=O)CN(Cc1ccccc1Cl)C(=O)CCC(=O)Nc1cc(C)ccn1	none (no result: Measles CPE, Yeast life ext, Yeast growth inh)
CCOc1ccc2nc(SCc3ccc(OC)cc3)sc2c1	none
Cc1c(C(=O)O)cccc1-c1ccc(/C=N/Nc2ccc(Br)cc2)o1	Yeast growth inh 44.4
Cc1cc(Br)cc2c1NC(=O)C2(O)CC(=O)c1ccco1 (stereo not drawn)	none (no result: Measles CPE, Yeast life ext, Yeast growth inh)
COc1cc2c(cc1NC(=O)CSc1ccccc1)oc1ccccc12	RAM network inh 11
CCCOc1ccc(CN(CCC#N)C(=S)NC(=O)c2ccccc2)cc1	none
O=C(C1=C[C@H](c2csc3ccccc23)C[C@H](OCCCCO)O1)N1CCN(Cc2ccc3c(c2)OCO3)CC1	none (no result: Measles CPE, Yeast life ext, Yeast growth inh)
COc1ccc(-c2c(C)[nH]n3c(=O)c(Cc4ccccc4)c(C)nc23)cc1	none
O=C(CSc1nnc(-c2ccco2)n1Cc1ccco1)Nc1ccccc1	RAM network inh 11
CC(=O)c1ccccc1NCC(=O)Nc1ccc(C)cc1	none (no result: Measles CPE, Yeast life ext, Yeast growth inh)
COc1ccc(Oc2nc(SC)nc3ccccc23)cc1	RAM network inh 11.3
CC(C)OCCCNC(=O)C1CCC(CNS(=O)(=O)c2ccccc2)CC1 (stereo not drawn)	none
COc1ccc(C2C(C(=O)NCc3ccccn3)CCC(=O)N2c2cc(OC)c(OC)c(OC)c2)cc1 (stereo not drawn)	none (no result: Measles CPE, Yeast life ext, Yeast growth inh)
CCOC(=O)N/N=C/c1ccc(OCCSc2ccc(Cl)cc2)c(OC)c1	RAM network inh 9.9
C/C(=N\NC(=O)c1cccnc1)c1c(O)cc(C)oc1=O	Yeast life ext 42.0
Cc1nc2cc3ccccc3cc2c(=O)[nH]1	Yeast growth inh 45
OC(COc1ccc2ccccc2c1Br)Cn1cnc(-c2ccccc2)c1 (stereo not drawn)	Yeast growth inh 93
CCC(=O)Oc1c(S(=O)(=O)c2ccc(C)cc2)c(C)nn1C(C)(C)C	none
CN(C)c1ccc(C=C(c2nnnn2-c2ccccc2)c2nnnn2-c2ccccc2)cc1	Measles CPE 22.6
CC(C)NS(=O)(=O)c1ccc(NC(=S)NC(=O)c2ccc(-c3ccccc3)cc2)cc1	Measles CPE 43.5
Cc1ccccc1C(=O)Nc1cc(S(=O)(=O)N2CCCCC2)ccc1N1CCN(C)CC1	Measles CPE 33
O=c1c2c(nc3nc(NCc4cccc5ccccc45)[nH]n13)CCC2	none (no result: Measles CPE, Yeast life ext, Yeast growth inh)
O=C(N=c1ccn(-c2nc3ccccc3nc2NS(=O)(=O)c2ccccc2)cc1)c1cccs1	RAM network inh 8.5
C=CCn1c(=O)c2c3c(sc2n2c(Nc4ccc(C(=O)OCC)cc4)nnc12)CCCC3	RAM network inh 8.5
COc1ccc(/C=C/c2cc(=O)c3cc(Cl)ccc3o2)cc1	RAM network inh 10
COc1nc(OC)nc(N2CCC(C(=O)NCC3CCCCC3)CC2)n1	none
O=C(CO/N=C/c1ccc2c(c1)OCO2)Nc1cccc(Br)c1	none
CCc1cccc(C)c1NC(=O)c1ccoc1C	Measles CPE 44
COc1ccc(C(=O)NCCc2nnc(SCC(=O)Nc3ccccc3F)n2C)cc1	none (no result: Measles CPE, Yeast life ext, Yeast growth inh)
CC(=O)Nc1cc(ON=C(C)C)cc([N+](=O)[O-])c1	Measles CPE 46.6
CCOC(=O)C1=C(Cc2ccc(F)cc2)C(=O)c2ccccc2C1=O	none
CCOC(=O)c1c(NC(=O)CSc2nnc(Cc3ccccc3)o2)sc(C(C)=O)c1C	RAM network inh 9.0
C/C(=N\NC(=O)c1ccccc1O)c1c(O)cc(C)oc1=O	none
COc1ccc(S(=O)(=O)Cc2ccc(C(=O)NCc3ccc(F)cc3)o2)cc1	Measles CPE 32
NC(=O)COC(=O)/C=C/c1cccc(Br)c1	none (no result: Measles CPE, Yeast life ext, Yeast growth inh)
Cc1sc2nc(SCc3nc4ccccc4[nH]3)n(Cc3ccco3)c(=O)c2c1C	none
Fc1cccc2sc(N3CCCC3)nc12	none (no result: Measles CPE, Yeast life ext, Yeast growth inh)
Cc1cccc(OCCCN2CCCCCC2)c1	none
Cc1cccc(Sc2ccc([N+](=O)[O-])cc2[N+](=O)[O-])n1	Measles CPE 39
O=[N+]([O-])c1cccc(/C=N/n2cnnc2)c1O	Yeast growth inh 76
O=C(CSc1ncnc2scc(-c3ccccc3)c12)N1CCN(c2ccccc2F)CC1	none
CC(=O)N(CCCN1CCOCC1)Cc1ccncc1	Measles CPE 57
Cc1c(N=C2NC(=O)C(CC(=O)Nc3ccccc3)S2)c(=O)n(-c2ccccc2)n1C (stereo not drawn)	Measles CPE 37.9
CCC1(C)CC2(CCCN(CCC(=O)c3ccccc3)C2)CCO1 (stereo not drawn)	none (no result: Measles CPE, Yeast life ext, Yeast growth inh)
O=C(Oc1csc(=S)n1C(=O)c1ccccc1)c1ccccc1	Yeast growth inh 49
Cc1nc(Cl)c2c(n1)NC1=C(O2)C(=O)CCC1	none
Cc1cc(C)n(-c2ccc(C(=O)N3CCC(CO)(Cc4ccccc4)CC3)cc2)n1	none (no result: Measles CPE, Yeast life ext, Yeast growth inh)
O=C(OCc1ccc([N+](=O)[O-])cc1)C1CCN(S(=O)(=O)c2ccccc2)CC1	RAM network inh 9.1
CCN1/C(=C/c2ccc3cc(C)ccc3[n+]2CC)Sc2ccccc21	Yeast growth inh 98
COc1ccc2c(c1)c1nnc(SC)nc1n2C	Yeast growth inh 90
CCCCN(C(=O)c1ccc2c(c1)OCO2)c1ccccc1	none (no result: Measles CPE, Yeast life ext, Yeast growth inh)
CC(NC(=O)c1ccc(F)cc1)c1ccccc1 (stereo not drawn)	Measles CPE 38
O=c1c2ccccc2nc(SCc2cc(F)ccc2F)n1C1CCCC1	Measles CPE 31
CCCCCCCCC/C(=N\O)c1ccccn1	Yeast growth inh 99.6
COc1ccc(NC(=O)c2cc(S(=O)(=O)N(Cc3ccccc3)c3ccccc3)ccc2Cl)cn1	Measles CPE 39
CCN(CC)CCNC(=S)Nc1ccc(F)cc1	none (no result: Measles CPE, Yeast life ext, Yeast growth inh)
COC(=O)c1ccc(CN2CCN(CCc3ccccc3)C(CCO)C2)cc1 (stereo not drawn)	none (no result: Measles CPE, Yeast life ext, Yeast growth inh)
C/C(=N\NC(=O)c1ccccc1[N+](=O)[O-])c1c(O)cc(C)oc1=O	Yeast life ext 33.3
C[C@H](NC(=O)c1ccccc1Cl)C(=O)OC(C(=O)Nc1cc(C(F)(F)F)ccc1Cl)c1ccccc1 (stereo partly drawn)	Measles CPE 58
